In paper PMC3863817 (Scientific Reports, 2013):

Legend:
COS7 cells = experiment: Measurement of cellular ATP levels; type: cell-based, African green monkey; conditions: positive control, 1 μM for 4 h
Summary of the method: (§1)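 Cells plated at 2 × 10^5 per well and grown 1 day. They were exposed to 20 μM test compound for 4, 8, 16 or 24 h, or to rotenone (1 μM, 4 h) as positive control, at 37°C. KB cells were in folic acid-depleted RPMI-1640 and COS7 in DMEM, each with 10% FBS. Harvested cells were lysed in 1% TCA/4 mM EDTA for 20 min on ice, then Tris (pH 7.4). ATP was read with a bioluminescent kit on a chemiluminometer.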

KB cells = experiment: Measurement of cellular ATP levels; type: cell-based, human; conditions: positive control, 1 μM for 4 h
Summary of the method: as §1

In the case of `C=C(C)[C@H]1Cc2c(ccc3c2O[C@@H]2COc4cc(OC)c(OC)cc4[C@@H]2C3=O)O1` [rotenone], the “Cellular ATP level, in words” value (COS7 cells) was “induce a decrease in cellular ATP level” and the “Cellular ATP level, in words” value (KB cells) was “induce a decrease in cellular ATP level”.
